Test [1] has as its target T1, Protein deacetylase HDAC6 (Homo sapiens, UniProt Q9UBN7).
T1 sequence (Q9UBN7 whole entry): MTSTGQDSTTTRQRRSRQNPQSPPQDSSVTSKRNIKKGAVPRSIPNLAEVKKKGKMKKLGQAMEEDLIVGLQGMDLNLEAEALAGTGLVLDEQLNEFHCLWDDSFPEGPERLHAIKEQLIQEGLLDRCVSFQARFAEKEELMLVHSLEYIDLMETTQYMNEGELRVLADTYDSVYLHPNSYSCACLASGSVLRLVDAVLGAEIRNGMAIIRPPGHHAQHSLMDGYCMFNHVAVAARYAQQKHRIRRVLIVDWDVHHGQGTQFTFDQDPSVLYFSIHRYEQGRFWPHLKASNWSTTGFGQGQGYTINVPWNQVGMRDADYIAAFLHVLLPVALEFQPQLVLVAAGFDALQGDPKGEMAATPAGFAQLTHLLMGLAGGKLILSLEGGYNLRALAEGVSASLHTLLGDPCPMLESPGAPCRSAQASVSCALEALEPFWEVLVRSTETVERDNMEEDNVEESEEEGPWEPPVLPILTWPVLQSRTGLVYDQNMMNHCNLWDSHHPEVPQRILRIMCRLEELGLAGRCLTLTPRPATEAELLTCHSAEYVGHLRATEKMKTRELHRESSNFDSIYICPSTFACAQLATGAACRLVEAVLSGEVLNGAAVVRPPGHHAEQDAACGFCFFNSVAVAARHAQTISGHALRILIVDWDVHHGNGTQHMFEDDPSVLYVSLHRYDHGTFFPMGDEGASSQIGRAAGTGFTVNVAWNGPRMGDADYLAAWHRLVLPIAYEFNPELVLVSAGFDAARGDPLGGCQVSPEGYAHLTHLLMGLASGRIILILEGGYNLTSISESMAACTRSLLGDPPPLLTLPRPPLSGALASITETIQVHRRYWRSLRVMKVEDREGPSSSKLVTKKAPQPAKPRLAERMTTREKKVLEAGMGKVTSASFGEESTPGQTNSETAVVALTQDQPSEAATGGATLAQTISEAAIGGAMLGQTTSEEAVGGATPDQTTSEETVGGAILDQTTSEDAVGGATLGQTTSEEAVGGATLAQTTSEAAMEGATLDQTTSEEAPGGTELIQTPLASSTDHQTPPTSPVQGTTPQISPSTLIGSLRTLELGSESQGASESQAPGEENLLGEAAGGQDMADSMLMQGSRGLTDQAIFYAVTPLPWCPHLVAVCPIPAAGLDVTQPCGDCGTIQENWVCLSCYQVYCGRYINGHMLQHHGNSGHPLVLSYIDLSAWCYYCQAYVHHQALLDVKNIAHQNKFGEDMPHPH
Nature of the test: Inhibition of HDAC6 (unknown origin) using Fluor de lys as substrate by fluorescence based analysis.

The target of a further test is T2, Histone deacetylase 8 (Homo sapiens, UniProt Q9BY41).
T2 sequence (Q9BY41 whole entry): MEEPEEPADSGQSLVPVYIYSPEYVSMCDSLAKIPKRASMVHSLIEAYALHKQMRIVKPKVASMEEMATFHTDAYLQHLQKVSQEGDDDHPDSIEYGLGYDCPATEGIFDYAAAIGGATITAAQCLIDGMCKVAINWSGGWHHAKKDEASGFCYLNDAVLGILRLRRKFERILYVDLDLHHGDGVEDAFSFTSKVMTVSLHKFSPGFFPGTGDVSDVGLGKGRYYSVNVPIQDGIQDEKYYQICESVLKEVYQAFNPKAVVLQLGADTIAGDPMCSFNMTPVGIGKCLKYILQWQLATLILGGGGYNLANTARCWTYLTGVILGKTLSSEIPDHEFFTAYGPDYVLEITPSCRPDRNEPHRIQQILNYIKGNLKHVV
Nature of the test: Inhibition of HDAC8 (unknown origin) using Fluor de lys as substrate by fluorescence based analysis.

For a further test, the system named is HL-60. In words: Antiproliferative activity against human HL-60 cells assessed as cell growth at 10 uM incubated for 48 hrs by SRB assay relative to control. In kind it is functional. Conditions: read-out: Activity. In outline:
(§1)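 Single-concentration screen at 10 μM run by NCI on its NCI-60 human tumour panel (blood, lung, colon, CNS, melanoma, ovary, kidney, prostate, breast), following the NCI-60 published methodology. Read-out is growth percent relative to untreated cells.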
A general note: Sulforhodamine B stains cellular protein and so reports cell mass.

In a further test the test system is K562. Nature of the test: Antiproliferative activity against human K562 cells assessed as cell growth at 10 uM incubated for 48 hrs by SRB assay relative to control. In kind it is functional. The following applies: read-out: Activity. The method, boiled down: as §1
In a further test the test system is SR. Nature of the test: Antiproliferative activity against human SR cells assessed as cell growth at 10 uM incubated for 48 hrs by SRB assay relative to control. In kind it is functional. The following applies: read-out: Activity. The method, boiled down:
(§2)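 NCI-60 single-dose screen: compounds tested at 10 μM, and growth percent of each cell line calculated. The full method follows the NCI DTP protocol.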

In the next test the test system is COLO 205. In words: Antiproliferative activity against human COLO 205 cells assessed as cell growth at 10 uM incubated for 48 hrs by SRB assay relative to control. Format: functional. Conditions: read-out: Activity. In outline:
as §1

The test system of the next test is HCT-116. Nature of the test: Antiproliferative activity against human HCT-116 cells assessed as cell growth at 10 uM incubated for 48 hrs by SRB assay relative to control. Format: functional. Conditions: read-out: Activity. In outline: as §1
In a further test the test system is KM12. In words: Antiproliferative activity against human KM12 cells assessed as cell growth at 10 uM incubated for 48 hrs by SRB assay relative to control. The following applies: read-out: Activity. In kind it is functional. In outline: as §1
The next test has as its system SW-620. In words: Antiproliferative activity against human SW620 cells assessed as cell growth at 10 uM incubated for 48 hrs by SRB assay relative to control. Format: functional. Conditions: read-out: Activity. The method, boiled down: as §2
The test system of a further test is SK-MEL-28. In words: Antiproliferative activity against human SK-MEL-28 cells assessed as cell growth at 10 uM incubated for 48 hrs by SRB assay relative to control. Format: functional. The following applies: read-out: Activity. The method, boiled down: as §1
The test system of another test is OVCAR-3. In words: Antiproliferative activity against human OVCAR-3 cells assessed as cell growth at 10 uM incubated for 48 hrs by SRB assay relative to control. Format: functional. The following applies: read-out: Activity. In outline: as §1
A further test deals with OVCAR-8. In words: Antiproliferative activity against human OVCAR-8 cells assessed as cell growth at 10 uM incubated for 48 hrs by SRB assay relative to control. Conditions: read-out: Activity. Format: functional. The method, boiled down:
as §1

A further test concerns A498. In words: Antiproliferative activity against human A498 cells assessed as cell growth at 10 uM incubated for 48 hrs by SRB assay relative to control. Format: functional. Conditions: read-out: Activity. In outline:
as §1

The test system of the next test is ACHN. In words: Antiproliferative activity against human ACHN cells assessed as cell growth at 10 uM incubated for 48 hrs by SRB assay relative to control. In kind it is functional. The following applies: read-out: Activity. In outline:
as §1

The next test has as its system CAKI-1. In words: Antiproliferative activity against human CAKI-1 cells assessed as cell growth at 10 uM incubated for 48 hrs by SRB assay relative to control. Format: functional. The following applies: read-out: Activity. The method, boiled down:
as §1

The next test relates to RXF 393. In words: Antiproliferative activity against human RXF 393 cells assessed as cell growth at 10 uM incubated for 48 hrs by SRB assay relative to control. Format: functional. Conditions: read-out: Activity. The method, boiled down: as §1
The subject of a further test is SN12C. Nature of the test: Antiproliferative activity against human SN12C cells assessed as cell growth at 10 uM incubated for 48 hrs by SRB assay relative to control. Conditions: read-out: Activity. Format: functional. In outline:
as §2

The subject of the next test is RPMI-8226. In words: cells. In kind it is functional, cell-based. The following applies: Homo sapiens, RPMI-8226, 72 h.
The test system of the next test is U-266. Nature of the test: cells. In kind it is functional, cell-based. The following applies: Homo sapiens, U-266, 72 h.

Each structure is given as a SMILES string.

For orientation: IC50 means the concentration needed to halve the response being measured. Higher therefore signals weaker potency in that assay.

As for `O=C(NO)c1ccc(CN2CC(=O)N(Cc3ccccc3)[C@H](Cc3ccccc3)C2=O)cc1`, the IC50 in test [1] worked out at 0.00983 µM; at Histone deacetylase 8, 0.145 µM; with RPMI-8226, 11.7 µM; with U-266, 25.9 µM. Further, the growth at 10 µM in the test on HL-60 was 102%; in the test with K562, 76.4%; in the test with SR, 63.5%; with COLO 205 it was 89.2%; with HCT-116, 84.1%; in the test with KM12, 86.9%. Besides, the growth at 10 µM in the test with SW-620 was 94.1%; in the test on SK-MEL-28, 95.4%; in the test on OVCAR-3, 79.7%; in the test with OVCAR-8, 75%; in the test on A498, 67.4%; with ACHN it was 90.6%. For the same molecule, the values for the growth at 10 µM with CAKI-1, in the test with RXF 393 and in the test on SN12C were 96.5%, 86% and 96.6%, respectively.
As to `O=C1CN(Cc2ccc(C(=O)NO)cc2)C(=O)[C@@H](Cc2c[nH]c3ccccc23)N1`, the IC50 in test [1] turned out to be 0.00073 µM; against Histone deacetylase 8, 0.513 µM; in the test on RPMI-8226, 33.2 µM; with U-266, 43.2 µM. The growth at 10 µM with HL-60 is 126%; with K562, 100%; in the test with SR, 115%; with COLO 205, 120%; in the test on HCT-116 it was 54.9%; in the test with KM12, 102%. Besides, the growth at 10 µM is 103% with SW-620; 110% in the test on SK-MEL-28; 104% in the test on OVCAR-3; 94.8% in the test on OVCAR-8; 85% with A498; 104% in the test on ACHN. In addition, the growth at 10 µM in the test with CAKI-1 turned out to be 93.8%; with RXF 393, 105%; in the test on SN12C, 100%.

These data come from ChEMBL document CHEMBL5230083, “Novel 2, 5-diketopiperazine derivatives as potent selective histone deacetylase 6 inhibitors: Rational design, synthesis and antiproliferative activity” (Eur J Med Chem, 2020).
